The values below come from ChEMBL document CHEMBL4028851, “Discovery of Potent Small-Molecule Inhibitors of Ubiquitin-Conjugating Enzyme UbcH5c from α-Santonin Derivatives” (J Med Chem, 2017).

In data set [1] the target is Ubiquitin-conjugating enzyme E2 D1 (Homo sapiens) (UniProt P51668). The data set can be described thus: Inhibition of UbcH5a (unknown origin) at 2.5 to 10 uM preincubated for 15 mins followed by E1, Ub and ATP addition measured after 40 mins by Western blot analysis.
The target of data set [2] is Ubiquitin-conjugating enzyme E2 D3 (Mus musculus) (UniProt P61079). Nature of the data set: Inhibition of UbcH5c in mouse b.End3 cells assessed as decrease in TNF-alpha-mediated IkB-alpha degradation preincubated for 2 hrs followed by TNF-alpha stimulation for 20 mins by Western blot analysis. In kind it is cell-based. The method in brief:
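bEnd.3 cells (DMEM, 10% FBS) were pretreated with compound at 2.5, 5 or 10 µM for 2 h, then stimulated with 20 ng/mL TNF-α (15 min in the methods, 20 min in the legend). Lysates were run on 10% SDS-PAGE and immunoblotted for phospho-IκBα, IκBα, phospho-p65 and p65, with GAPDH as loading control.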

Data set [3] in a line: AUC (0 to infinity) in Sprague-Dawley rat at 5 mg/kg, po via gavage by LC-MS/MS analysis. In kind it is ADME, organism-based. More on the design: dose 5 mg/kg, time infinity, route oral. Particulars: in vivo. In a few lines:
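Male Sprague-Dawley rats (about 200‒220 g), n = 6, fasted overnight; single oral gavage at 5 mg/kg as a suspension in 0.5% methylcellulose. Blood was drawn from the orbital artery into heparin tubes at 0.083–24 h. Plasma was analysed by LC/MS/MS (ESI, MRM). AUC(0-∞) came from noncompartmental analysis, reported as mean ± SD of six rats.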

Data set [4] deals with Ubiquitin-conjugating enzyme E2 D3 (Mus musculus) (UniProt P61079). The data set can be described thus: Inhibition of UbcH5c in mouse b.End3 cells assessed as decrease in TNF-alpha-mediated IkB-alpha degradation at 10 uM preincubated for 2 hrs followed by TNF-alpha stimulation for 15 mins by Western blot analysis.
Chain of Ubiquitin-conjugating enzyme E2 D3 (Mus musculus) (P61079 whole entry, looked up): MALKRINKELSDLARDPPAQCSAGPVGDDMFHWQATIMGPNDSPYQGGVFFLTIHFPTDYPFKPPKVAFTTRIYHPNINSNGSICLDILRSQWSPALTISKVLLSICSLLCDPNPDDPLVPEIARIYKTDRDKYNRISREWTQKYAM
Data set [5] concerns Rattus norvegicus. Nature of the data set: Antiarthritic activity in Wistar rat Freund's adjuvant-induced arthritis model assessed as reduction in arthritis index score at 5 to 20 mg/kg, po qd administered on day 10 to 20 postimmunization measured every 2 to 3 days during compound dosing. In kind it is functional, organism-based. In a few lines: (§1)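 Adjuvant arthritis was induced by intradermal CFA (0.1 mL) into the base of the left hind paw (day 0), with a boost 10 days later. Rats were dosed orally once daily at 5 or 20 mg/kg from day 10 to day 20, with 10 rats per group. Vehicle controls received 0.3% sodium carboxymethylcellulose. Two blinded observers scored the animals every 2 or 3 days. Data are mean ± S.E.M.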

A short description of data set [6]: Half life in Sprague-Dawley rat at 5 mg/kg, po via gavage by LC-MS/MS analysis. The class given is ADME, organism-based. Particulars: in vivo. In a few lines:
(§2)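 Male Sprague-Dawley rats (about 200‒220 g; n = 6) were fasted overnight and gavaged with 5 mg/kg as a suspension in 0.5% methylcellulose. Blood was taken from the orbital artery at 0.083–24 h into heparin tubes. Plasma was quantified by LC/MS/MS (ESI, MRM), with noncompartmental analysis. Bioavailability was referenced to a 1 mg/kg iv dose. Values are mean ± SD.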

The nature of data set [7]: Cmax in Sprague-Dawley rat at 5 mg/kg, po via gavage by LC-MS/MS analysis. The class given is ADME, organism-based. More on the design: dose 5 mg/kg, route oral. The following applies: in vivo. In a few lines: as §2
The next data set is described as follows: in vitro. The following applies: human, HEK-293T cells.
Data set [8] in a line: AUC (0 to infinity) in Sprague-Dawley rat at 1 mg/kg, iv by LC-MS/MS analysis. The class given is ADME, organism-based. More on the design: dose 1 mg/kg, time infinity, route intravenous. The following applies: in vivo.
The target of data set [9] is Ubiquitin-conjugating enzyme E2 L3 (Homo sapiens) (UniProt P68036). The data set can be described thus: Inhibition of UbcH7 (unknown origin) at 2.5 to 10 uM preincubated for 15 mins followed by E1, Ub and ATP addition measured after 40 mins by Western blot analysis.
Chain of Ubiquitin-conjugating enzyme E2 L3 (Homo sapiens) (P68036 whole entry): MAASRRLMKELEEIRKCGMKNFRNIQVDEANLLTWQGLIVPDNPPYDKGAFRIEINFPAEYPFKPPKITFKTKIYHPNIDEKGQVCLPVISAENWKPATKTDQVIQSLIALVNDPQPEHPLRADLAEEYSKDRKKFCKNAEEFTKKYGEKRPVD
Data set [10] in a line: Volume of distribution at steady state in Sprague-Dawley rat at 1 mg/kg, iv by LC-MS/MS analysis. The class given is ADME, organism-based. Particulars: in vivo, read-out: Vdss. The method in brief: (§3)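 Male Sprague-Dawley rats (about 200‒220 g; n = 6) were fasted overnight and given a single 1 mg/kg iv dose in DMSO:castor oil:saline (3:3:94). Blood was sampled from the orbital artery into heparin tubes. Plasma was analysed by LC/MS/MS (ESI, MRM), and parameters came from noncompartmental analysis. Values are mean ± SD.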

The nature of data set [11]: Half life in rat whole blood at 5 uM. In kind it is ADME. In a few lines:
(§4)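 Compound (5 µM final, from a 25 mM DMSO stock) was incubated at 37 °C in rat plasma (0–90 min) or rat whole blood (0, 5, 10, 30, 60, 90 min). Reactions were quenched with ice-cold acetonitrile, centrifuged, and the supernatants analysed.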

Data set [12] in a line: Half life in rat liver microsomes at 5 uM in preincubated for 3 mins followed by NADPH addition measured up to 90 mins. In kind it is ADME, microsome. In a few lines: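 Rat liver microsomes (0.5 mg/mL) were used in 100 mM potassium phosphate, pH 7.4, with compound at 5 µM final. After 3 min preincubation at 37 °C, an NADPH-generating system was added (4 mM MgCl2, 1 mM NADP+, 10 mM glucose 6-phosphate, 1 unit/mL G6PDH). Incubation continued for 0–90 min and was stopped with ice-cold acetonitrile.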

A short description of data set [13]: Half life in rat plasma at 5 uM. The class given is ADME, cell-free. In a few lines: as §4
In data set [14] the target is T1, Ubiquitin-conjugating enzyme E2 C (Homo sapiens) (UniProt O00762).
T1 sequence (whole entry): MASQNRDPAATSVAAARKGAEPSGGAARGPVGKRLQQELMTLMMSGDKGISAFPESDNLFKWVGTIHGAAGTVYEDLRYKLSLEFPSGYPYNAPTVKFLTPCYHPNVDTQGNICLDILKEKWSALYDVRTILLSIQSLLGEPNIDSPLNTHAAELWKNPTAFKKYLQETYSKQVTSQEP
Nature of the data set: Inhibition of UbcH10 (unknown origin) at 2.5 to 10 uM preincubated for 15 mins followed by E1, Ub and ATP addition measured after 40 mins by Western blot analysis.

Data set [15] concerns the target T2, Ubiquitin-conjugating enzyme E2 K (Homo sapiens) (UniProt P61086).
T2 sequence (whole entry): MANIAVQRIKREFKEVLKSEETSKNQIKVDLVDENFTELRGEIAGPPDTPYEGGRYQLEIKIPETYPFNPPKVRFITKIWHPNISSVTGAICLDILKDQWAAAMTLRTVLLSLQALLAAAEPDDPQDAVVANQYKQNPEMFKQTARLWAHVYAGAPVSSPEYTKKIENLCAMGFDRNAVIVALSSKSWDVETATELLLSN
The data set can be described thus: Inhibition of E2-25K (unknown origin) at 2.5 to 10 uM preincubated for 15 mins followed by E1, Ub and ATP addition measured after 40 mins by Western blot analysis.

A short description of data set [16]: Half life in Sprague-Dawley rat at 1 mg/kg, iv by LC-MS/MS analysis. In kind it is ADME, organism-based. Particulars: in vivo. In a few lines: as §3
The nature of data set [17]: Tmax in Sprague-Dawley rat at 5 mg/kg, po via gavage by LC-MS/MS analysis. The class given is ADME, organism-based. The following applies: in vivo. The method in brief: as §2
Data set [18] deals with Rattus norvegicus. The data set can be described thus: Antiarthritic activity in Wistar rat Freund's adjuvant-induced arthritis model assessed as protection against body weight loss at 5 to 20 mg/kg, po qd administered on day 10 to 20 postimmunization measured every 2 to 3 days during compound dosing. In kind it is functional, organism-based. The method in brief: as §1

The nature of data set [19]: Binding affinity to IYHPNINSNGSICLDILR assessed as covalent adduct formation with Cys85 residues after 1 hr by LC/MS/MS analysis.
Data set [20] can be described thus: Clearance in Sprague-Dawley rat at 1 mg/kg, iv by LC-MS/MS analysis. In kind it is ADME, organism-based. Particulars: in vivo. The method in brief: as §3

Each structure is given as a SMILES string. Activity calls are given as the source filed them. The rule behind the calls is not given here.

Chain of Ubiquitin-conjugating enzyme E2 D1 (Homo sapiens) (P51668 whole entry): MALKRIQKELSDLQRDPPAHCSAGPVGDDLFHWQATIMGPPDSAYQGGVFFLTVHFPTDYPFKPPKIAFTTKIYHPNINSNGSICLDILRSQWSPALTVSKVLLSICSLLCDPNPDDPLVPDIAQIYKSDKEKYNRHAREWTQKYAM

Regarding `C=C1C(=O)O[C@H]2c3c(C)c(OCc4ccccc4Br)cc(C)c3CC[C@@H]12`, the inhibition entry in data set [1], in [4], in data set [9] and in [14] was “Active” each time. Moreover, the inhibition result in data set [2] is “Dose-dependent effect”. Besides, the figures for the AUC(0-inf) in data set [3] and in [8] were 0.314 µg·h/mL and 0.408 µg·h/mL, respectively. Also, the outcome (in the data set with Rattus norvegicus [5]; in [19]) was Active. In addition, the half-life in data set [6] is 2.86 h; in [16], 1.76 h. In [7], this molecule had a maximum concentration (Cmax) of 0.0422 µg/mL. This molecule also yielded a cytotoxicity at 5 µM in “in vitro” of under 20%. Further, in data set [10], the Vd stood at 6.26 L/kg. The half-life at 5 µM in data set [11] amounted to 0.663 h; in [12], 2.11 h; in data set [13], 1.43 h. Further, the inhibition result in data set [15] is “inactive”. Besides, in data set [17], the Tmax came out at 3.83 h. Moreover, the outcome in the data set on Rattus norvegicus [18] was inactive. The clearance in [20] was 2.48 L/h/kg.
